Assay outcomes deposited in PubChem by Broad Institute.
A selection: hits, their analogues and other compounds. The true share with any hit is near 5.9%.
T cruzi growth-1: T. cruzi proliferation inhibition; T. cruzi beta-gal in NIH3T3, GalScreen luminescence, 90 h; inhibition, % at 8.34 µM; actives 5.9% (n = 77,000); AID 624255;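 active = mean inhibition above about 93%, with at least 55% of replicates each passing it, limit read from the data, passing the limit was not always enough; inconclusive = only one of those two conditions holds; inactive = neither condition holds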
KDM4C inh: inhibitors of human demethylase GASC-1 KDM4C; GST-KDM4C 2-372, H3K9me3 peptide, LANCE TR-FRET; inhibition, % at 12.5 µM; actives 0.15% (n = 96,000); AID 720574;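 active = mean replicate inhibition above about 25%, with at least 55% of replicates also reaching it, limit read from the data, passing the limit was not always enough; inconclusive = only one of those two conditions met; inactive = neither condition met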
Target sequence (Q9H3R0 2-372 limits assumed): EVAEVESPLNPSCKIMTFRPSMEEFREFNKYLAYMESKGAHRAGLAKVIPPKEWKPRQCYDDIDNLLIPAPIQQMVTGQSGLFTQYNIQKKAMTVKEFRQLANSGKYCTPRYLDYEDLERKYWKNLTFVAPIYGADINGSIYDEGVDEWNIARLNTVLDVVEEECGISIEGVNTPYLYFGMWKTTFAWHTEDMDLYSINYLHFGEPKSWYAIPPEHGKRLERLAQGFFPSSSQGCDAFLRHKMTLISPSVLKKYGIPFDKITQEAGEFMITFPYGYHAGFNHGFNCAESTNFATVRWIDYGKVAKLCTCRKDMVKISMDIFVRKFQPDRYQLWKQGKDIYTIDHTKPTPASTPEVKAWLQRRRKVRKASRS
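Material: GST-tagged GASC-1 (JMJD2C) catalytic fragment, aa 2-372. Input: enzyme final amount 10 nM. Medium: HEPES buffer, pH 7.5, plus ascorbate. Reagent: H3K9me3 peptide substrate, Fe(II), 2-oxoglutarate. Doses: single dose. Times: reaction 30 min RT, detection step 1 h RT. Measured by: LANCE TR-FRET. Evaluation: Fall in 671/618 emission ratio as inhibition.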
Pf Dd2 growth: inhibitors of Plasmodium falciparum Dd2 growth. P. falciparum Dd2 growth, SYBR Green, 72 h; hits give low values. activity change, % at 10 µM. actives 2.3% (n = 94,000). AID 1159554; in the data active = activity change below about -80%; inconclusive = no clear call, values can overlap the other calls
IDH1 R132H inh: inhibitors of human IDH1 R132H; O75874; IDH1 R132H reductase, diaphorase/resazurin fluorescence, 60 min; inhibition, % at 10 µM; actives 0.18% (n = 70,000); in the data active = inhibition above about 34%; inconclusive = no clear call, values can overlap the other calls; inactive = below about 11%;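 also: 0% = DMSO and 100% = no enzyme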
Target sequence (O75874 whole entry R132H): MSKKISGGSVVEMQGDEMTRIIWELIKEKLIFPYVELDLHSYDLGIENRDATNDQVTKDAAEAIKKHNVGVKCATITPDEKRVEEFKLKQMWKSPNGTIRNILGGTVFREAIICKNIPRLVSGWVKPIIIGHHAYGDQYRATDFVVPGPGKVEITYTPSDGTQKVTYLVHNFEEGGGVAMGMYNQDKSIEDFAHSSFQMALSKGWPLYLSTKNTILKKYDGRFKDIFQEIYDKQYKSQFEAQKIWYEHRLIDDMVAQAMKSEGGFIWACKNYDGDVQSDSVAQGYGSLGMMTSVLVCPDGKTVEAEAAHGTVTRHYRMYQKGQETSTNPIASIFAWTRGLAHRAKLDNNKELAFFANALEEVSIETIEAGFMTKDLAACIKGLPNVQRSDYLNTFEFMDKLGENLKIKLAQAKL
T cruzi growth-2: blocks T. cruzi growth in NIH3T3 host cells | shares compounds with T cruzi growth-1 | T. cruzi beta-gal in NIH3T3, GalScreen luminescence, 90 h | inhibition, % at 8.35 µM | actives 72% (n = 5,600) | AID 651739;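 active = mean replicate inhibition above about 95% and at least 55% of replicates individually reaching it, limit read from the data; inconclusive = only one of the two criteria is met; inactive = neither criterion is met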
T cruzi growth-3: inhibitors of T. cruzi proliferation | shares compounds with T cruzi growth-1 | T. cruzi beta-gal in NIH3T3, GalScreen luminescence, 90 h | inhibition, % at 2.09 µM | actives 21% (n = 5,600) | AID 651740;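 active = mean inhibition above about 95%, with at least 55% of replicates also reaching it, limit read from the data; inconclusive = meets just one of the two conditions; inactive = meets neither condition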;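 also: plate controls were neutral control median for no effect and positive control median for full effect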
3T3 cytotox: cytotoxicity in mouse NIH/3T3 fibroblasts; AID 651742; NIH/3T3 viability, CellTiter-Glo ATP luminescence, 90 h; actives 14% (n = 5,600); cytotoxicity (signal decrease), % at 8.35 µM; shares compounds with T cruzi growth-1;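 active = mean signal decrease across replicates above about 35% based on untreated-well scatter, with enough replicates individually passing, limit read from the data; inconclusive = no rule stated though some were filed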;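 also: 0% = median of neutral control wells and 100% = median of positive control wells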
3T3 cytotox 2: kills mouse NIH/3T3 fibroblasts | shares compounds with T cruzi growth-1 | NIH/3T3 viability, CellTiter-Glo ATP luminescence, 90 h | inhibition, % at 24.9 µM | actives 56% (n = 5,600) | AID 651744;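 active = mean loss of cell viability signal at or above a set limit, and enough replicates individually reaching it; inconclusive = meets only the mean limit or only the replicate share; inactive = meets neither condition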;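 also: 0% = median of neutral control wells and 100% = median of positive control wells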
* marks the source's active call; other numbers are inactive results; u = inconclusive; x = no result shown; ! = not active in a repeat.

SMILES | T cruzi growth-1 | KDM4C inh | Pf Dd2 growth | IDH1 R132H inh | T cruzi growth-2 | T cruzi growth-3 | 3T3 cytotox | 3T3 cytotox 2
COCCNS(=O)(=O)c1cc([N+](=O)[O-])ccc1C | x | x | x | 0 | x | x | x | x
C/C=C/c1ccccc1[C@@H]1[C@H](C#N)N(c2ncc(CC)s2)[C@H]1CO | x | -1 | -8 | x | x | x | x | x
COc1ccc(NC(=O)Nc2ccc3c(c2)C(=O)N([C@@H](C)CO)C[C@H](C)[C@H](CN(C)S(=O)(=O)c2ccc(C)cc2)OCCCC[C@H](C)O3)cc1 | 104* | 3 | -74 | 0 | 111* | 68 | -9 | -7
CS(=O)(=O)N(CC(=O)Nc1cc(C(F)(F)F)ccc1Cl)c1cccc(F)c1 | x | x | x | 0 | x | x | x | x
COc1cccc(C(=O)Nc2ccc3c(c2)C(=O)N(C)C[C@H](OC)[C@@H](C)CN(CCc2ccccc2)[C@@H](C)CO3)c1 | 91 | -1 | -74 | 0 | x | x | x | x
O=C(C1CCOCC1)N1CC[C@@H]2[C@@H](CO)Nc3ccc(-c4ccc(F)cc4)cc3[C@@H]21 | 105* | 3 | 32 | x | 99* | 60 | -13 | 14
C[C@H]1CN([C@@H](C)CO)S(=O)(=O)c2ccc(-c3ccc(F)cc3)cc2O[C@@H]1CN(C)C(=O)Nc1ccc(F)cc1 | 119* | -2 | -32 | x | 103* | 48 | 20 | 58*
Cc1ccc(-c2ccc([C@H]3[C@@H](CO)N4CCCCN(C(=O)Nc5cccc(F)c5)C[C@H]34)cc2)cc1 | 107* | 13 | -27 | x | 109* | 115* | 119* | 105*
Cc1nc(-c2ccccc2O)n(CCN2CCOCC2)n1 | x | x | x | 0 | x | x | x | x
CC1=CC(C)(C)N2C(=O)C(=O)c3cc(OC(=O)CN4C(=O)c5ccccc5C4=O)cc1c32 | x | x | x | 0 | x | x | x | x
COc1ccc(S(=O)(=O)NCc2ccco2)cc1[N+](=O)[O-] | x | x | x | 0 | x | x | x | x
CC(C)(C)c1ccc(OCC(=O)Nc2ccccc2-c2nc3ccccc3s2)cc1 | x | x | x | 0 | x | x | x | x
CCc1ccc(CCC(=O)Nc2cc(Cl)ccc2Cl)o1 | x | x | x | -1 | x | x | x | x
O=C(Nc1cccc(F)c1)N[C@H]1CC[C@H](CCNS(=O)(=O)c2cccc(Cl)c2)O[C@@H]1CO | 152* | 0 | -32 | -1 | 63 | 15 | -1 | 18
COc1ccc(S(=O)(=O)N(C)CC(=O)Nc2ccccc2Br)cc1Cl | x | x | x | 0 | x | x | x | x
COc1ccc(-c2ccc3c(c2)[C@@H]2[C@@H](CCN2C(=O)C2CC2)[C@@H](CO)N3C)cc1 | 101* | 2 | -4 | x | 107* | 109* | -6 | 50*
CN1c2ccc(C3=CCCCC3)cc2[C@@H]2[C@@H](CCN2S(=O)(=O)c2ccc(F)cc2)[C@H]1CO | 71 | 0 | -14 | x | x | x | x | x
O=C(c1ccccn1)N1CC[C@@H]2[C@H](CO)Nc3ccc(-c4ccccc4F)cc3[C@@H]21 | 84 | 0 | -5 | x | x | x | x | x
COc1cccc(S(=O)(=O)N(C)C[C@H]2Oc3ncc(C#CCC(C)C)cc3C(=O)N([C@H](C)CO)C[C@@H]2C)c1 | 102* | -6 | -63 | x | 106* | 79 | 11 | 60*
C[C@@H]1CN([C@H](C)CO)C(=O)c2cc(NC(=O)Nc3ccc(C(F)(F)F)cc3)ccc2O[C@@H](C)CCCCO[C@H]1CN(C)S(=O)(=O)c1ccc(F)cc1 | 90 | 2 | -48 | x | x | x | x | x
C[C@H](CO)N1C[C@H](C)[C@@H](CN(C)C(=O)C2CCCCC2)Oc2ncc(/C=C/c3ccccc3)cc2C1=O | 113* | -3 | -89* | 0 | 112* | 68 | -41 | 1
C/C=C/c1cnc2c(c1)C(=O)N([C@@H](C)CO)C[C@@H](C)[C@@H](CN(C)S(=O)(=O)c1ccc(F)cc1)O2 | 35 | 1 | 4 | 2 | x | x | x | x
CCCC#Cc1ccc([C@H]2[C@@H](C#N)N(C(=O)CN3CCOCC3)[C@H]2CO)cc1 | 98* | -1 | -14 | x | 103* | 84 | 18 | u
C[C@@H]1CN([C@H](C)CO)S(=O)(=O)c2ccc(C#Cc3cccnc3)cc2O[C@@H]1CN(C)C(=O)Nc1ccc2c(c1)OCO2 | u | 0 | -63 | 0 | 77 | 62 | 18 | 40*
O=C(Cn1ccc([N+](=O)[O-])n1)Nc1cccnc1 | x | x | x | -1 | x | x | x | x
SMILES | T cruzi growth-1 | KDM4C inh | Pf Dd2 growth | IDH1 R132H inh | T cruzi growth-2 | T cruzi growth-3 | 3T3 cytotox | 3T3 cytotox 2
C[C@@H]1CN([C@@H](C)CO)C(=O)c2cc(NC(=O)Nc3cccc4ccccc34)ccc2O[C@@H]1CN(C)C(=O)Nc1ccc(C(F)(F)F)cc1 | 70 | -4 | -37 | -2 | x | x | x | x
Cc1ccc(S(=O)(=O)N(C)C[C@H]2Oc3c(NC(=O)c4nc5ccccc5s4)cccc3C(=O)N([C@@H](C)CO)C[C@H]2C)cc1 | 96 | 1 | -56 | 1 | x | x | x | x
O=C(Nc1cccc(F)c1)N[C@H]1CC[C@@H](CCNS(=O)(=O)c2cccc(Cl)c2)O[C@H]1CO | 70 | -3 | -26 | 0 | x | x | x | x
C[C@@H](NC(=O)C[C@@H]1C=C[C@H](NC(=O)C2CCOCC2)[C@H](CO)O1)c1ccccc1 | 18 | 1 | -4 | 0 | x | x | x | x
C[C@@H]1CN([C@H](C)CO)S(=O)(=O)c2ccc(C#CC(C)(C)O)cc2O[C@H]1CN(C)Cc1ccc(-c2ccccc2)cc1 | 121* | 7 | -84* | -2 | 89 | 110* | 118* | 107*
CC(C)C#Cc1ccc([C@H]2[C@@H](CO)N3CCCCN(S(=O)(=O)Cc4ccccc4)C[C@H]23)cc1 | 103* | 2 | -66 | x | 105* | 73 | 58* | 105*
N#C[C@@H]1[C@@H](c2ccc(-c3ccc(F)cc3)cc2)[C@H](CO)N1C(=O)Cc1ccccc1 | 62 | -1 | -19 | x | x | x | x | x
COc1cccc(-c2ccc([C@@H]3[C@H](C#N)N(C(=O)Cc4ccccc4)[C@H]3CO)cc2)c1 | u | -4 | -32 | x | 111* | 55 | 7 | 33*
C[C@@H]1CN([C@@H](C)CO)C(=O)c2cc(C#Cc3cccc(F)c3)cnc2O[C@H]1CN(C)C(=O)C1CCCCC1 | 117*! | 5 | -52 | 0 | 105* | 61 | 13 | 92*
COc1ccc(NC(=O)N(C)C[C@@H]2Oc3ncc(-c4cccc(C(F)(F)F)c4)cc3C(=O)N([C@H](C)CO)C[C@@H]2C)cc1 | 103* | 0 | -40 | -1 | 98* | 60 | 19 | 46*
CCCC#Cc1ccc2c(c1)O[C@H](CN(C)Cc1cncnc1)[C@@H](C)CN([C@H](C)CO)S2(=O)=O | 86 | -3 | -25 | 0 | x | x | x | x
CO[C@H](CN(C)C(=O)Nc1ccc(Cl)cc1)[C@H](C)CN(Cc1ccccc1Cl)[C@@H](C)CO | 114* | -1 | -51 | 0 | 103* | 99* | 42* | 49*
